Measured values of several laboratories.
Each line is one published result; the experiments were not run side by side. ≈ marks a conversion by molar mass, not a printed value.

With `Cc1cc(NS(=O)(=O)c2ccc(N)cc2)no1` the MIC was 64 µg/mL (≈ 253 µM) (Salmonella enterica; microbial growth; F98, TYPHIMURIUM; 20 h, pH 7.2).
With `O=C(O)c1ccc(O)cc1` the inhibition was 100% (Helicobacter pylori; microbial growth, broth dilution; 31.25 µg/mL).
`O=C(O)CN1C(=O)/C(=C/c2ccc(-c3ccc(N(c4ccccc4)c4ccccc4)cc3)c3ccccc23)NC1=S` gave an MBC of greater than 1000 µg/mL (Bacillus cereus; microbial killing, broth dilution; ATCC10876).
The MIC of `CC1(C)S[C@@H]2[C@H](NC(=O)[C@H](N)c3ccccc3)C(=O)N2[C@H]1C(=O)O` is reported as 1 µg/mL (≈ 2.86 µM) (Salmonella enterica; microbial growth; ENTERITIDIS; 20 h, pH 5.5).
With `COC(=O)c1ccc(O)cc1` the inhibition was 100% (Helicobacter pylori; microbial growth, broth dilution; 125 µg/mL).
`O=C(N[C@H](CO)[C@H](O)c1ccc([N+](=O)[O-])cc1)C(Cl)Cl` has an MIC of 2 µg/mL (≈ 6.19 µM) (Salmonella enterica; microbial growth; 20 h, pH 5.5).
For `O=c1cc(-c2ccc(O)cc2)oc2cc(O)cc(O)c12`, the inhibition was 82.6% (Helicobacter pylori; microbial growth, broth dilution; 0.98 µg/mL).
With `CNC1=C([N+](=O)[O-])C2(C(=O)Nc3ccccc32)C2=C(O1)C(=O)c1ccccc1C2=O` (stereo not shown) the MBC was no more than 1000 µg/mL (Salmonella enterica; microbial killing; TYPHIMURIUM).
The MIC90 of `O=C(N/N=C/c1ccc([N+](=O)[O-])o1)c1ccc(O)cc1` is reported as 0.98 µg/mL (≈ 3.56 µM) (Salmonella enterica; microbial growth; ATCC13311 TYPHIMURIUM).
With `COc1cc([C@H]2OC[C@H]3[C@@H]2CO[C@@H]3c2cc(OC)c(O)c(OC)c2)cc(OC)c1O` the inhibition was 100% (Helicobacter pylori; microbial growth, broth dilution; 31.25 µg/mL).
`O=C1NC(=S)N/C1=C\c1c2ccccc2c(-c2ccc(N(c3ccccc3)c3ccccc3)cc2)c2ccccc12` gave an MIC of greater than 1000 µg/mL (Bacillus cereus; microbial growth, broth dilution; ATCC10876).
With `COc1ccc(-c2cc(=O)c3c(O)cc(O[C@@H]4O[C@H](CO)[C@@H](O)[C@H](O)[C@H]4O)cc3o2)cc1O` the inhibition was 100% (Helicobacter pylori; microbial growth, broth dilution; 62.5 µg/mL).
For `CO/N=C(\C(=O)N[C@@H]1C(=O)N2C(C(=O)O)=C(CSc3nc(=O)c(=O)[nH]n3C)CS[C@H]12)c1csc(N)n1`, the MIC was 0.0625 µg/mL (≈ 0.113 µM) (Salmonella enterica; microbial growth; 20 h, pH 7).
The MBC of `O=C1NC(=S)S/C1=C\c1ccc(-c2ccc(N(c3ccccc3)c3ccccc3)cc2)c2ccccc12` is reported as greater than 1000 µg/mL (Bacillus cereus; microbial killing, broth dilution; ATCC10876).
The MIC of `CS(=O)(=O)c1ccc([C@@H](O)[C@@H](CF)NC(=O)C(Cl)Cl)cc1` is reported as 4 µg/mL (≈ 11.2 µM) (Salmonella enterica; microbial growth; ENTERITIDIS; 20 h, pH 7).
`CN[C@H](CC(C)C)C(=O)N[C@H]1C(=O)N[C@@H](CC(N)=O)C(=O)N[C@H]2C(=O)N[C@H]3C(=O)N[C@H](C(=O)N[C@H](C(=O)O)c4cc(O)cc(O)c4-c4cc3ccc4O)[C@H](O)c3ccc(c(Cl)c3)Oc3cc2cc(c3O[C@@H]2O[C@H](CO)[C@@H](O)[C@H](O)[C@H]2O[C@H]2C[C@](C)(N)[C@H](O)[C@H](C)O2)Oc2ccc(cc2Cl)[C@H]1O` gave an MIC of 0.98 µg/mL (≈ 0.676 µM) (Bacillus cereus; microbial growth, broth dilution; ATCC10876).
With `O=C(O)c1cn(C2CC2)c2cc(N3CCNCC3)c(F)cc2c1=O` the MIC was 0.0156 µg/mL (≈ 0.0471 µM) (Salmonella enterica; microbial growth; ENTERITIDIS; 20 h, pH 7.2).
`COc1c(N2C[C@@H]3CCCN[C@@H]3C2)c(F)cc2c(=O)c(C(=O)O)cn(C3CC3)c12` gave an MIC90 of 0.49 µg/mL (≈ 1.22 µM) (Salmonella enterica; microbial growth; ATCC13311 TYPHIMURIUM).
For `[H]/N=C(/N)N[C@H]1[C@H](O)[C@@H](O)[C@H](O[C@@H]2O[C@@H](C)[C@](O)(C=O)[C@H]2O[C@@H]2O[C@@H](CO)[C@H](O)[C@@H](O)[C@@H]2NC)[C@@H](N/C(N)=N\[H])[C@@H]1O`, the MIC was 64 µg/mL (≈ 110 µM) (Salmonella enterica; microbial growth; 20 h, pH 7).
With `O=C(O)CN1C(=O)/C(=C/c2ccc(-c3ccc(N(c4ccccc4)c4ccccc4)cc3)cc2)SC1=S` the MBC was 31.3 µg/mL (≈ 59.9 µM) (Bacillus cereus; microbial killing, broth dilution; ATCC10876).
`O=c1cc(-c2ccc(O)c(O)c2)oc2cc(O)cc(O)c12` gave an inhibition of 73.2% (Helicobacter pylori; microbial growth, broth dilution; 0.98 µg/mL).
`O=C(O)CN1C(=O)/C(=C/c2ccc(-c3ccc(N(c4ccccc4)c4ccccc4)cc3)c3ccccc23)SC1=S` has an MBC of greater than 1000 µg/mL (Bacillus cereus; microbial killing, broth dilution; ATCC10876).
For `CN(C)[C@@H]1C(O)=C(C(N)=O)C(=O)[C@@]2(O)C(O)=C3C(=O)c4c(O)cccc4[C@@](C)(O)[C@H]3C[C@@H]12`, the MIC was 1 µg/mL (≈ 2.25 µM) (Salmonella enterica; microbial growth; F98, TYPHIMURIUM; 20 h, pH 7).
`O=C1NC(=S)N/C1=C\c1ccc(-c2ccc(N(c3ccccc3)c3ccccc3)cc2)cc1` gave an MBC of greater than 1000 µg/mL (Bacillus cereus; microbial killing, broth dilution; ATCC10876).
The inhibition of `CC1(C)S[C@@H]2[C@H](NC(=O)[C@H](N)c3ccccc3)C(=O)N2[C@H]1C(=O)O` is reported as 100% (Salmonella enterica; microbial growth, agar dilution; ENTERITIDIS; 26.93 µM).
